Positions count from the first letter of the chain named. Where two headings read alike, the source gives them in different places.
What was measured:
[1] = target: T1, AIRE-PHD1 wild type (Homo sapiens, UniProt O43918); experiment: Isothermal titration calorimetry; format: binding; conditions: for ΔG / −TΔS: AIRE-PHD1 wt, ITC 23°C, pH 7.2, duplicate, ND = not detectable
T1 sequence (O43918 293-354): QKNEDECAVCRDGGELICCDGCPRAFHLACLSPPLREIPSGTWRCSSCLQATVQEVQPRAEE

[2] = target: T2, AIRE-PHD1 Glu298Ala (Homo sapiens, UniProt O43918, E298A); experiment: Isothermal titration calorimetry; format: binding; conditions: AIRE-PHD1 Glu298Ala mutant, ITC 23°C, pH 7.2
T2 sequence (O43918 293-354 E298A): T1 sequence (O43918 293-354) with E6A
Method in brief: (§1)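 Recombinant AIRE-PHD1 (Gln293–Glu354) point mutants, made by overlap-extension PCR and mass-verified by MALDI, at 40–85 μM in 20 mM phosphate, 150 mM NaCl, 2 mM β-mercaptoethanol, 50 μM ZnCl2, pH 7.2. Synthetic H3 1–10 peptides (0.54–2.5 mM) were injected 28–57 times at 15 min spacing, 23°C, stirring 307 rpm. Heats were corrected for dilution and fitted to a one-site model by nonlinear least squares. Run in duplicate.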

[3] = target: T3, AIRE-PHD1 Asp304Ala (Homo sapiens, UniProt O43918, D304A); experiment: Isothermal titration calorimetry; format: binding; conditions: AIRE-PHD1 Asp304Ala mutant, ITC 23°C, pH 7.2
T3 sequence (O43918 293-354 D304A): T1 sequence (O43918 293-354) with D12A
Method in brief: as §1

[4] = target: T4, AIRE-PHD1 Glu307Ala (Homo sapiens, UniProt O43918, E307A); experiment: Isothermal titration calorimetry; format: binding; conditions: AIRE-PHD1 Glu307Ala mutant, ITC 23°C, pH 7.2
T4 sequence (O43918 293-354 E307A): T1 sequence (O43918 293-354) with E15A
Method in brief: as §1

[5] = target: T1, AIRE-PHD1 wild type; conditions: AIRE-PHD1 wt, ITC; previous experiments; ref [22]; cited from earlier work
[6] = target: first PHD finger of autoimmune regulator (AIRE-PHD1), wild type (human) (UniProt O43918); experiment: other fluorescence titration
[7] = target: first PHD finger of autoimmune regulator (AIRE-PHD1), wild type (human) (UniProt O43918); experiment: ITC
[8] = target: T1, AIRE-PHD1 wild type; experiment: Tryptophan fluorescence titration; format: binding
[9] = system: GST-AIRE-PHD1; experiment: Peptide pull-down / in vitro binding assays; design: species or system human; conditions: in vitro: fluorescence titrations, ITC and peptide pull-down assays
[10] = target: T5, AIRE-PHD1 Glu298Ala (human, UniProt O43918 293-354, Glu298Ala); experiment: other fluorescence titration
T5 sequence (looked up): T1 sequence (O43918 293-354) with E6A

[11] = target: T6, AIRE-PHD1 Asp304Ala (human, UniProt O43918 293-354, Asp304Ala); experiment: other fluorescence titration
T6 sequence (looked up): T1 sequence (O43918 293-354) with D12A

[12] = target: T7, AIRE-PHD1 Glu307Ala (human, UniProt O43918 293-354, Glu307Ala); experiment: other fluorescence titration
T7 sequence (looked up): T1 sequence (O43918 293-354) with E15A

[13] = target: T5, AIRE-PHD1 Glu298Ala; experiment: ITC
[14] = target: T6, AIRE-PHD1 Asp304Ala; experiment: ITC
[15] = target: T7, AIRE-PHD1 Glu307Ala; experiment: ITC
[16] = target: T8, first PHD finger of autoimmune regulator (AIRE-PHD1), wild type (human, UniProt O43918 293-354); experiment: other fluorescence titration
T8 sequence (looked up): T1 sequence (O43918 293-354)

[17] = target: T8, first PHD finger of autoimmune …; experiment: ITC

C[C@H](N)C(=O)N[C@@H](CCCNC(=N)N)C(=O)N[C@H](C(=O)N[C@@H](CCCCN)C(=O)N[C@@H](CCC(N)=O)C(=O)N[C@H](C(=O)N[C@@H](C)C(=O)N[C@@H](C)C(=O)N[C@@H](CCCCN)C(=O)N[C@@H](CO)C(=O)O)[C@@H](C)O)[C@@H](C)O [H3R8AK4me0]
ΔG [1]: -5.8 ± 0.3 kcal/mol
−TΔS [1]: 1.6 ± 0.3 kcal/mol

C[C@H](N)C(=O)N[C@@H](CCCNC(=N)N)C(=O)N[C@H](C(=O)N[C@@H](CCCCN)C(=O)N[C@@H](CCC(N)=O)C(=O)N[C@H](C(=O)N[C@@H](C)C(=O)N[C@@H](CCCNC(=N)N)C(=O)N[C@@H](CCCCN)C(=O)N[C@@H](CO)C(=O)O)[C@@H](C)O)[C@@H](C)O [H3K4me0]
ΔG [2]: -5.9 ± 0.1 kcal/mol
ΔH [2]: -7.2 ± 0.1 kcal/mol
−TΔS [2]: 1.3 ± 0.1 kcal/mol
ΔG [3]: -5.2 ± 0.4 kcal/mol
ΔH [3]: -5.3 ± 0.4 kcal/mol
−TΔS [3]: 0.1 ± 0.4 kcal/mol
ΔG [4]: -5.9 ± 0.1 kcal/mol
ΔH [4]: -6.7 ± 0.1 kcal/mol
−TΔS [4]: 0.7 ± 0.1 kcal/mol
ΔG [5]: -7.1 ± 0.1 kcal/mol
ΔH [5]: -9.3 ± 0.1 kcal/mol
−TΔS [5]: 2.2 ± 0.1 kcal/mol

histone H3 peptide (1-10) phosphorylated at S10, H3S10PhK4me0
Kd [6]: 7.6 µM
Kd [7]: 24.7 µM

C[C@H](N)C(=O)N[C@@H](CCCNC(=N)N)C(=O)N[C@H](C(=O)N[C@@H](CCCCN)C(=O)N[C@@H](CCC(N)=O)C(=O)N[C@H](C(=O)N[C@@H](C)C(=O)N[C@@H](CCCNC(=N)N)C(=O)N[C@@H](CCCCN)C(=O)N[C@@H](COP(=O)(O)O)C(=O)O)[C@@H](C)O)[C@@H](C)O [H3S10Ph K4me0]
Kd [8]: 7.6 ± 1.2 µM
Kd [1]: 24.7 ± 0.2 µM
ΔG [1]: -6.3 ± 0.1 kcal/mol
−TΔS [1]: 3.3 ± 0.1 kcal/mol

histone H3 peptide (1-10) mono-methylated at R2, H3R2me1K4me0
Kd [6]: 248 µM
Kd [7]: 199 µM
dH [7]: -4.6 kcal/mol

H3R2me2asK4me0: H3 1-10 peptide, asymmetric di-methylation of R2
AIRE-PHD1 binding (in words) [9]: strongly reduced AIRE-PHD1 binding

ARTKQTARKS [non-modified histone H3 tail peptide H3K4me0 (residues 1-10)]
Kd [10]: 28.1 ± 2.1 µM
Kd [11]: 80 µM
Kd [12]: 19 ± 2.4 µM
Kd [13]: 43.4 ± 0.5 µM
dH [13]: -7.2 ± 0.1 kcal/mol
Kd [14]: 123 ± 6.7 µM
dH [14]: -5.3 ± 0.4 kcal/mol
Kd [15]: 40.6 ± 0.5 µM
dH [15]: -6.7 ± 0.1 kcal/mol

ARTKQTAAKS [mutant histone H3 peptide (1-10) H3R8AK4me0]
Kd [16]: 52.8 ± 4.9 µM
Kd [17]: 55.9 µM
dH [17]: -7.3 ± 0.3 kcal/mol
